Assay results of several laboratories.
Compare with care: the assays were run in different laboratories.
Target: Megakaryocyte-associated tyrosine-protein kinase (MATK, Homo sapiens, UniProt P42679)
Sequence (P42679 1-507, as in one of the studies): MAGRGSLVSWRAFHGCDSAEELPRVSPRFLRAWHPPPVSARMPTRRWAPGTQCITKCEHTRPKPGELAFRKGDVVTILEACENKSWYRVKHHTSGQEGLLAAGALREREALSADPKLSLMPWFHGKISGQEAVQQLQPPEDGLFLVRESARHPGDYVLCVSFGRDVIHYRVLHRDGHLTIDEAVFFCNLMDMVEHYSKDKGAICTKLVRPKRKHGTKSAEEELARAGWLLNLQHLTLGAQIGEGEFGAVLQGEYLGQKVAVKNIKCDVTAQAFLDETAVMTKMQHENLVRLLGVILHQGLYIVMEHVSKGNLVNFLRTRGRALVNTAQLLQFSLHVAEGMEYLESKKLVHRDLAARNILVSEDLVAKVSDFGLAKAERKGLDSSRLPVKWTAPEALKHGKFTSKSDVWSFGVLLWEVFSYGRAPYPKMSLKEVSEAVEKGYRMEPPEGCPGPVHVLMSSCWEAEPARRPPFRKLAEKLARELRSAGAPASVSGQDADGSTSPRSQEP

| SMILES | assay | setting | endpoint | result |
| --- | --- | --- | --- | --- |
| CCOCCn1cc(C(=O)Nc2ccc(-n3nc(-c4cccnc4)cc3C(F)(F)F)cn2)ccc1=O | cell-free assay, competition with immobilised ligand | 1 µM | remaining binding | 90% |
| CNC(=O)c1cc(Oc2ccc(NC(=O)Nc3ccc(Cl)c(C(F)(F)F)c3)cc2)ccn1 | cell-free assay | 0.5 µM | remaining signal | 114% |
| CN(C(=O)c1ccccc1)c1cc(N(C)c2ccc3c(c2)CCc2ccc(C(=O)NCCN4CCOCC4)cc2C3=O)ccc1F | cell-free assay, competition with immobilised ligand | 1 µM | remaining binding | 84% |
| COc1cc2ncnc(Nc3ccc(Oc4ccccc4)cc3C)c2cc1OC | enzyme activity, inhibitor | 1 µM | inhibition | 0% |
| O=C(Nc1cnn(-c2csc(C(=O)NC3COC3)c2)c1)Nc1ccccc1Cl | enzyme activity, inhibitor | 5 µM | remaining activity | 99.7% |
| O=c1nc(-c2ccccn2)sc2ccccc12 | binding, competition with immobilised ligand | 1 µM | remaining binding | 100% |
| N#CCCc1ccc2c(c1)-c1[nH]c3ccc([N+](=O)[O-])cc3c1CC(=O)N2 | cell-free assay | 0.5 µM | remaining signal | 101% |
| Cc1ccc(C(=O)Nc2ccc(CN3CCN(C)CC3)c(C(F)(F)F)c2)cc1C#Cc1cnc2cccnn12 | enzyme activity, inhibitor | 23.5 nM | remaining activity | 52% |
| CC(C)(O)[C@H]1CC[C@H](Nc2ccc3ncc(-c4cccc(C(F)(F)F)c4)n3n2)CC1 | enzyme activity, inhibitor | 1 µM | remaining activity | 102% |
| CC1=C(C#N)C(c2ccc3c(c2)c(NC(=O)c2ccccc2C)nn3C)C(C#N)=C(C)N1 | cell-free assay, competition with immobilised ligand | 1 µM | remaining binding | 79% |
| CCCS(=O)(=O)Nc1ccc(F)c(C(=O)c2c[nH]c3ncc(-c4ccc(Cl)cc4)cc23)c1F | enzyme activity, inhibitor | 1 µM | inhibition | < 20% |
| CC(C)(C)c1nc(-c2cccc(NS(=O)(=O)c3c(F)cccc3F)c2F)c(-c2ccnc(N)n2)s1 | enzyme activity, inhibitor, radiometric | 1 µM | remaining activity | 90% |
